Measurements taken from ChEMBL document CHEMBL1131000, “Synthesis and quantitative structure-activity relationships of N-(1-benzylpiperidin-4-yl)phenylacetamides and related analogues as potent and selective sigma1 receptor ligands” (J Med Chem, 1998).

Each molecule was assayed against Sigma 2 receptor (assay: Binding affinity towards sigma 2 receptor site in rat liver membranes using [3H]DTG as radioligand in presence of (+)-pentazocine.).
Assay type: cell membranes, Membrane
Method in brief: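 Male Sprague-Dawley rat liver crude P2 membranes, 35 μg protein, with 3 nM [3H]DTG plus 100 nM (+)-pentazocine to mask σ1 sites. Incubated in 50 mM Tris-HCl pH 8.0 for 120 min at 25 °C. Nonspecific binding defined with 5 μM DTG. Filtration, then scintillation counting. IC50 by nonlinear regression.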

Ki [nM] | SMILES
24.5 | O=C(Cc1ccc(Cl)cc1Cl)NC1CCN(Cc2ccccc2)CC1
493 | O=C(Cc1ccccc1[N+](=O)[O-])NC1CCN(Cc2ccccc2)CC1
153 | O=C(Cc1cccc(F)c1)NC1CCN(Cc2ccccc2)CC1
61.9 | O=C(Cc1ccccc1C(F)(F)F)NC1CCN(Cc2ccccc2)CC1
105 | O=C(Cc1ccc([N+](=O)[O-])cc1)NC1CCN(Cc2ccccc2)CC1
> 1000 | COc1ccc(OC)c(CC(=O)NC2CCN(Cc3ccccc3)CC2)c1
483 | COc1ccc(CC(=O)NC2CCN(Cc3ccccc3)CC2)cc1
53.5 | O=C(Cc1ccc(F)c(F)c1)NC1CCN(Cc2ccccc2)CC1
> 1000 | O=C(Cc1ccc(O)c(O)c1)NC1CCN(Cc2ccccc2)CC1
69.2 | O=C(Cc1ccc(F)cc1)NC1CCN(Cc2ccccc2)CC1
535 | COc1cccc(C(O)CNC2CCN(Cc3ccccc3)CC2)c1OC (centres undefined)
343 | O=C(Cc1ccccc1O)NC1CCN(Cc2ccccc2)CC1
79.2 | O=C(Cc1cccc([N+](=O)[O-])c1)NC1CCN(Cc2ccccc2)CC1
37.3 | O=C(Cc1cc(F)cc(F)c1)NC1CCN(Cc2ccccc2)CC1
> 1000 | COc1cc(CC(=O)NC2CCN(Cc3ccccc3)CC2)cc(OC)c1
> 1000 | COc1ccccc1CC(=O)NC1CCN(Cc2ccccc2)CC1
326 | COc1cccc(CC(=O)NC2CCN(Cc3ccccc3)CC2)c1
80.7 | O=C(Cc1ccc(Cl)cc1)NC1CCN(Cc2ccccc2)CC1
> 1000 | O=C(Cc1cccc(O)c1)NC1CCN(Cc2ccccc2)CC1
86.6 | O=C(Cc1ccccc1Br)NC1CCN(Cc2ccccc2)CC1
243 | O=C(Cc1ccc([N+](=O)[O-])cc1[N+](=O)[O-])NC1CCN(Cc2ccccc2)CC1
757 | O=C(Cc1ccc(O)c(Cl)c1)NC1CCN(Cc2ccccc2)CC1

Ki [nM] | SMILES
83.3 | CSc1ccc(CC(=O)NC2CCN(Cc3ccccc3)CC2)cc1
> 1000 | O=C(Cc1ccc(O)cc1)NC1CCN(Cc2ccccc2)CC1
> 1000 | COc1ccc(CC(=O)NC2CCN(Cc3ccccc3)CC2)cc1OC
130 | O=C(Cc1ccc(F)cc1F)NC1CCN(Cc2ccccc2)CC1
174 | O=C(Cc1ccccc1Cl)NC1CCN(Cc2ccccc2)CC1
80.5 | CSc1ccc(NC(=O)NC2CCN(Cc3ccccc3)CC2)cc1
667 | O=C(Cc1ccccc1F)NC1CCN(Cc2ccccc2)CC1
36.9 | O=C(Cc1cccc(Cl)c1)NC1CCN(Cc2ccccc2)CC1
240 | O=C(Cc1ccccc1)NC1CCN(Cc2ccccc2)CC1
227 | COc1ccc(NC(=O)NC2CCN(Cc3ccccc3)CC2)c(OC)c1
23.9 | O=C(Cc1ccc(Br)cc1)NC1CCN(Cc2ccccc2)CC1
14.6 | O=C(Cc1ccc(Cl)c(Cl)c1)NC1CCN(Cc2ccccc2)CC1
129 | O=C(Cc1cc(F)ccc1F)NC1CCN(Cc2ccccc2)CC1
70.8 | O=C(Cc1c(Cl)cccc1Cl)NC1CCN(Cc2ccccc2)CC1
15.2 | O=C(Cc1cccc(Br)c1)NC1CCN(Cc2ccccc2)CC1
53.4 | O=C(Cc1ccc(C(F)(F)F)cc1)NC1CCN(Cc2ccccc2)CC1
37.8 | O=C(Cc1cccc(C(F)(F)F)c1)NC1CCN(Cc2ccccc2)CC1
207 | O=C(Cc1c(F)cccc1F)NC1CCN(Cc2ccccc2)CC1
> 1000 | COc1cc(CC(=O)NC2CCN(Cc3ccccc3)CC2)cc(OC)c1OC
> 1000 | Nc1ccc(CC(=O)NC2CCN(Cc3ccccc3)CC2)cc1
290 | O=C(Cc1ccc2c(c1)OCO2)NC1CCN(Cc2ccccc2)CC1

SMILES | Ki [nM]
OC(CCCN1CCC(O)(c2ccc(Cl)cc2)CC1)c1ccc(F)cc1 (centres undefined) [HYDROXYHALOPERIDOL] | 28.6
